Assay: Cytotoxicity against human PC3M cells by MTT assay
Assay type: functional, cell-based
Settings: PC-3M
Summary of the method: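 Human metastatic prostate PC-3M cells seeded at 2000/well, recovered overnight; serial drug dilutions in medium added in quadruplicate, DMSO as negative and doxorubicin as positive control. Incubated about 40 h at 37 °C, 5% CO2, then MTT 0.4 mg/mL for 4 h; medium removed, DMSO added, absorbance read at 650 nm. Percent inhibition plotted to derive IC50.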

## CC(=O)O[C@H]1C=C2C(COC(=O)CC(C)C)=CO[C@@H](OC(=O)CC(C)C)[C@@H]2[C@@]12CO2
  IC50: 3.1 µM

## CC(=O)OCC1=CO[C@@H](OC(=O)C=C(C)C)[C@H]2C1=C[C@H](OC(=O)CC(C)C)[C@]2(O)COC(=O)CC(C)C
  IC50: 8.9 µM

## CCC(C)CC(=O)O[C@H]1C=C2C(COC(C)=O)=CO[C@@H](OC(=O)C=C(C)C)[C@@H]2[C@@]1(O)COC(=O)CC(C)C (stereo not given in full)
  IC50: 7.3 µM

## CCC(C)CC(=O)O[C@H]1C=C2C(COC(C)=O)=CO[C@@H](OC(=O)C=C(C)C)[C@@H]2[C@@]12CO2 (stereo not given in full)
  IC50: 12.2 µM

## CC(C)CC(=O)OCC1=CO[C@@H](OC(=O)CC(C)(C)O)[C@H]2C1=C[C@H](OC(=O)CC(C)C)[C@]2(O)COC(=O)CC(C)C
  IC50: 8.9 µM

## CC(=O)OCC1=CO[C@@H](OC(=O)C=C(C)C)[C@H]2C1=C[C@H](OC(=O)CC(C)C)[C@]21CO1
  IC50: 20 µM

## CC(=O)OCC1=CO[C@@H](OC(=O)CC(C)(C)O)[C@H]2C1=C[C@H](OC(=O)CC(C)C)[C@]2(O)COC(=O)CC(C)C
  IC50: 11.1 µM

## CC(C)=CC(=O)O[C@@H]1OC=C(COC(=O)CC(C)C)C2=C[C@H](OC(=O)CC(C)C)[C@]3(CO3)[C@H]21
  IC50: 2.6 µM

## COc1cccc2c1C(=O)c1c(O)c3c(c(O)c1C2=O)C[C@@](O)(C(=O)CO)C[C@@H]3O[C@H]1C[C@H](N)[C@H](O)[C@H](C)O1 [DOXORUBICIN]
  IC50: 1.26 µM

## CC(=O)OCC1=CO[C@@H](OC(=O)CC(C)C)[C@H]2C1=C[C@H](OC(=O)CC(C)C)[C@]21CO1 [VALTRATE]
  IC50: 1.7 µM

Reference: ChEMBL document CHEMBL1141444, “Sorbifolivaltrates A-D, diene valepotriates from Valeriana sorbifolia(1)” (J Nat Prod, 2007)
